NadD block – inhibitors of Staphylococcus aureus NadD; inhibition, % at 20 µM; 0.78% of 360,000 active; purified NadD enzyme, colorimetric absorbance read-out; AID 602399; in the data active = inhibition above about 26%
GRK2 aptamer HTS – human GRK2 inhibition via aptamer displacement; 0.59% of 330,000 active; bead flow cytometry, FAM-aptamer displacement from GRK2; P25098; inhibition of aptamer binding, % at 10 µM;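 active = inhibition of aptamer binding above 40%, roughly 3 SD of noise, on plates passing a quality check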;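 note: median bead fluorescence of bound FAM aptamer so fluorescent compounds give negative values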
B2AR ag – activates human beta-2 adrenergic receptor causing internalization. P07550. Am2.2-beta2AR cells, FAP receptor internalization, flow cytometry. response, % (no concentration beside the values). 0.43% of 340,000 active. AID 504454;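 active = response above a set limit, near 3 SD of response in nonfluorescent compounds, cut at about 42% in these data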
Target sequence (P07550 whole entry, looked up): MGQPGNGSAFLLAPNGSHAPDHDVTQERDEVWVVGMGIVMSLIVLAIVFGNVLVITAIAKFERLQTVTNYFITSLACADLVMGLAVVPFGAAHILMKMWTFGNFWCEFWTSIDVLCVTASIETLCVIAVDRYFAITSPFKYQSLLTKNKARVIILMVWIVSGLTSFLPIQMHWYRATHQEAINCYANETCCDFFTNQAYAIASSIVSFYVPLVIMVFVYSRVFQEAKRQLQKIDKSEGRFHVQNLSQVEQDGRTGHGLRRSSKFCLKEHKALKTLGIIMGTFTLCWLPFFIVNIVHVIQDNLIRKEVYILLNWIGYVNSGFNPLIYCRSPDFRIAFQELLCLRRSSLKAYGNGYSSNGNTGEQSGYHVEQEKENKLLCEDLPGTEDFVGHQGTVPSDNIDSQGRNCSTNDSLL
ABHD5 PLIN5 PPI – inhibitors of human ABHD5-perilipin-5 interaction | AID 602281 | 0.78% of 360,000 active | inhibition, % at 4 µM | Q00G26+Q8WTS1 | Split G. princeps luciferase complementation, luminescence, 4 h;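 active = inhibition above the mean inhibition across every tested compound plus 3 SD, cut at about 22% in these data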;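 note: 0% = DMSO only wells and the 100% control is not disclosed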
SENP1 FRET inh – inhibitors of human SENP1 SUMO protease catalytic domain; inhibition, % at 10 µM; 0.21% of 360,000 active; Q9P0U3; recombinant SENP1 catalytic domain, CyPet-SUMO1-YPet FRET cleavage;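 active = inhibition at least 30% at 10 µM, raw YFP signal under a set limit, fluorescence ratio 0.5 to 1.5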;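 note: 0% = enzyme with DMSO and 100% = no enzyme wells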
Target sequence (Q9P0U3 419-644 limits assumed): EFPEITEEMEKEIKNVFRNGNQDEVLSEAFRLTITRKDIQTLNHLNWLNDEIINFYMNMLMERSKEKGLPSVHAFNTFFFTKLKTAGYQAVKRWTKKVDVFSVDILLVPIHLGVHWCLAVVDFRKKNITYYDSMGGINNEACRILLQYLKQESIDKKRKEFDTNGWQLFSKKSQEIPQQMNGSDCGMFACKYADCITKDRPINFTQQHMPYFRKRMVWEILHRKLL
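Test system: human SENP1 catalytic domain; medium: Tris pH 8 buffer plus EDTA, NaCl, BME, BSA, NP40, catalase; incubation: 50 min reaction at room temperature; technique: FRET, CFP and YFP emission; controls: no-enzyme low control and enzyme-plus-DMSO high control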
The depositor's hits bear a star; x = no result given. Only some compounds are listed: those with a hit (about 2.5% of all), similar ones and a draw of the others.

SMILES | NadD block | GRK2 aptamer HTS | B2AR ag | ABHD5 PLIN5 PPI | SENP1 FRET inh
N#C/C(=C\c1ccc(N2CCOCC2)o1)C(=O)Nc1ccc(O)cc1 | -1 | 0 | -29 | 12 | -22
CC(C)(C)NC(=O)COC(=O)c1ccc2c(c1)C(=O)N(Cc1ccco1)C2=O | -15 | 0 | -3 | 6 | -1
O=C(CCCC(=O)Nc1cccc(Br)c1)N/N=C/c1cc([N+](=O)[O-])ccc1O | 1 | 0 | 7 | 2 | 6
Cc1ccc(N=C2NC(=O)/C(=C/c3cn(C)c4ccccc34)S2)cc1C | 34* | 3 | -84 | -8 | -28
COc1cc2c(cc1OC)C(COc1cccc(C(F)(F)F)c1)NCC2 (centres undefined) | 3 | 0 | 14 | 0 | 6
Oc1ccc(N=Nc2nc(-c3ccccc3)c(-c3ccccc3)[nH]2)cc1 | 27 | 0 | -2 | 2 | 39*
Cc1ccc(C2(c3ccccc3)NC(=O)N(CC(=O)NC3CCS(=O)(=O)C3)C2=O)cc1C (centres undefined) | 4 | 2 | 6 | -1 | 0
CCN(C(=O)CSc1nnc(-c2cccc(Cl)c2)n1N)c1c(N)n(Cc2ccccc2)c(=O)[nH]c1=O | 0 | x | -12 | -5 | -14
Cc1ccccc1N1CCN(S(=O)(=O)CC23CCC(CC2=O)C3(C)C)CC1 (centres undefined) | -5 | 3 | 7 | -6 | 3
Cc1ccc(/C=C2\SC(=S)N(/N=C/c3cc([N+](=O)[O-])ccc3O)C2=O)o1 | 37* | 15 | 2 | -4 | 23
CN(CC(=O)NC(=O)NC1CCCCC1)CC(=O)Nc1ccccc1C(F)(F)F | -1 | x | x | -12 | 1
COc1cc(S(=O)(=O)NCc2ccc(F)cc2)ccc1-n1cnnn1 | 0 | 0 | 5 | 6 | 1
CCOc1cc(NC(=S)NCC2CCCO2)c(OCC)cc1NC(=O)c1cccc(C)c1 (centres undefined) | -4 | 4 | 47* | -12 | -2
CC(C)(C)OC(=O)N1CCCC1C(=O)NCCc1ccccc1 (centres undefined) | 9 | 1 | 55* | -2 | 0
O=C(CSc1nnc(-c2ccncc2)o1)Nc1cc(Cl)ccc1C(=O)O | 4 | 2 | -3 | -11 | 0
Cc1cc(NC(=O)COc2ccccc2C)ccc1NC(=O)c1ccco1 | -4 | 0 | -21 | 2 | 2
COCOc1ccc(C=O)c(O)c1 | 4 | 0 | 6 | 1 | 2
COC(=O)C(NC(=O)c1ccco1)(Nc1cc(C)ccn1)C(F)(F)F (centres undefined) | -4 | 2 | 1 | -1 | 2
Oc1ccc(/C=N/N(c2ccccc2)c2ccccc2)c(O)c1O | 37* | 3 | 6 | -7 | 10
CCN1CCN(Cc2ccc(NC(=O)c3ccc(C)c(NC(=O)c4cncc(-c5cccs5)c4)c3)cc2C(F)(F)F)CC1 | 10 | x | 13 | 26* | 2
COc1ccccc1CNC(=O)c1ccncc1 | 7 | 0 | -1 | 7 | 0
O=C(CC(Nc1ccccc1)C(=O)O)c1ccccc1 (centres undefined) | -1 | 0 | -1 | 23* | -13
O=C(NCc1ccccc1)C(c1ccc(C(F)(F)F)cc1)n1c(=O)c(-c2ccccc2)nc2ccccc21 (centres undefined) | x | x | x | -3 | -3
O=C1NC(=Nc2ccccc2Cl)S/C1=C\c1cccc([N+](=O)[O-])c1O | 17 | 3 | 1 | 6 | 58*
O=C(C[C@@H]1C/C=C\C[C@H](Cc2ccc(F)cc2)C(=O)OC[C@@H]2CCCN2C1=O)N[C@H](CO)Cc1ccccc1 | -5 | 2 | -14 | 2 | 1
SMILES | NadD block | GRK2 aptamer HTS | B2AR ag | ABHD5 PLIN5 PPI | SENP1 FRET inh
Cc1nnc(NC(=O)CSc2nccn2Cc2ccc(F)cc2)s1 | 1 | 42* | 1 | -3 | 1
Cc1ccc(N=Nc2ccc(O)c(/C=N\NC(=O)c3ccc(N)cc3)c2)cc1C | 48* | 0 | -6 | 3 | 4
Cc1nc([N+](=O)[O-])c(Br)n1CC(=O)c1ccccc1 | -6 | 1 | 13 | 14 | 1
CCOC(=O)c1cc(-c2ccccc2)sc1NC(=O)C(C)OC(=O)c1cccnc1Cl (centres undefined) | -4 | 100* | -11 | -4 | 0
O=[N+]([O-])c1ccc(N2CCN(Cc3ccccc3)CC2)c2c1no[n+]2[O-] | 2 | x | x | 10 | 36*
Cc1cc(/C=C2/SC(=S)N(c3cccc(C(F)(F)F)c3)C2=O)c(C)n1-c1cccnc1 | 44* | 5 | x | 0 | -23
CCOC(=O)c1c2n(c3ccc(O)cc13)CCCCC2 | 2 | 0 | 0 | 3 | 1
Cc1cc(=O)[nH]c(Nc2ccccc2C)n1 | -3 | 1 | 4 | -2 | 0
Cc1ccc(C)n1-c1ccc(C(=O)O)cc1 | x | 82* | x | x | x
C=CCOc1ccc(C[C@H](N)C(=O)NC[C@H]2O[C@@H](n3cnc4c(N)ncnc43)[C@H](O)[C@@H]2O)cc1 | 0 | 43* | -5 | -10 | 0
CCOC(=O)c1c(NC(NC(C)=O)C(Cl)(Cl)Cl)sc2c1CCCC2 (centres undefined) | -6 | 73* | 12 | 2 | 0
Cc1ccc(C(=O)OCC(=O)Nc2ccccc2C(F)(F)F)cc1S(=O)(=O)N1CCOCC1 | -1 | 0 | 5 | 3 | 2
O=C(Nc1c2c(nn1-c1cccc(Cl)c1)CS(=O)(=O)C2)c1ccc2c(c1)OCO2 | -3 | 3 | -2 | 2 | -3
CCCNc1cc(=O)n(C)c(=O)n1C | -4 | 0 | 4 | 4 | -1
CCc1ccc(Nc2cc(C)nc3ncnn23)cc1 | -1 | 7 | 8 | 11 | -1
O=C(/C(Br)=C/Nc1cc(Cl)ccc1Cl)C(F)(F)F | -2 | 86* | 4 | 4 | -5
CCCCn1c(N)c(N(CC)C(=O)C2CCC2)c(=O)[nH]c1=O | 1 | 0 | -6 | 0 | -2
Cc1ccc(C2=NOC(=O)/C2=C\C=C\c2ccccc2)cc1 | 26* | x | 10 | 0 | -14
O=c1c2cccnc2[nH]c(=S)n1CCC1=CCCCC1 | -1 | 70* | 13 | 4 | 2
CCN(CC(=O)Nc1cc(S(=O)(=O)N2CCCCC2)ccc1C)Cc1ccccc1 | 12 | 0 | -1 | -1 | 0
NS(=O)(=O)c1ccc(CCN2C(=O)/C(=C\c3ccc(Cl)cc3)SC2=S)cc1 | 33* | 1 | -1 | 4 | 4
O=C(CN1CCC(C(=O)c2ccc3c(c2)OCCO3)CC1)Nc1ccccc1C(F)(F)F | -10 | 1 | -4 | 0 | -1
Cc1ccc(C(=O)Nc2cc(C)nn2CCC#N)cc1 | 2 | 0 | 3 | 2 | 1
O=C(N/N=C/c1ccc(OC(=O)c2ccccc2Cl)cc1)c1cc(O)cc(O)c1 | 17 | 55* | 8 | -1 | 6
